Source: ChEMBL document CHEMBL1687778, “Genetic determinants involved in the susceptibility of Pseudomonas aeruginosa to beta-lactam antibiotics” (2010)

Legend:
Format in all cases: functional
Pseudomonas aeruginosa [1] = test: Antimicrobial activity against Pseudomonas aeruginosa PA14 PA0667 harboring mutation in putative metallopeptidase by Etest method
How it was run: (§1)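 Overnight LB cultures (37°C) diluted in sterile 0.85% NaCl to about 1 × 10^7 CFU/ml. 100 µl spread on Mueller-Hinton agar, one Etest strip per plate, 18 h at 37°C. Ceftazidime, imipenem and meropenem tested. Wild-type PA14 plate included in each set. Each mutant verified in triplicate.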

Pseudomonas aeruginosa [2] = test: Antimicrobial activity against wild type Pseudomonas aeruginosa PA14 by Etest method
How it was run: (§2)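 Etest MIC. Overnight LB cultures at 37°C were diluted in sterile 0.85% NaCl to about 1 × 10^7 CFU/ml. 100 µl was spread on Mueller-Hinton agar, one strip was placed per plate, and plates were incubated at 37°C for 18 h. Equal cell numbers were seeded per plate, and results were verified in triplicate. PA14 wild type was included in each set as a susceptibility control.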

Pseudomonas aeruginosa [3] = test: Antimicrobial activity against Pseudomonas aeruginosa PA14 PA0807 harboring ampDh3 mutant gene by Etest method; how it was run: as §1
Pseudomonas aeruginosa [4] = test: Antimicrobial activity against Pseudomonas aeruginosa PA14 PA0908 harboring mutation in hypothetical protein by Etest method; how it was run: as §1
Pseudomonas aeruginosa [5] = test: Antimicrobial activity against Pseudomonas aeruginosa PA14 PA1348 harboring mutation in conserved hypothetical protein by Etest method; how it was run: as §1
Pseudomonas aeruginosa [6] = test: Antimicrobial activity against Pseudomonas aeruginosa PA14 PA14_15600 harboring mutation in conserved hypothetical protein by Etest method; how it was run: as §1
Pseudomonas aeruginosa [7] = test: Antimicrobial activity against Pseudomonas aeruginosa PA14 PA14_43090 harboring mutation in hypothetical protein by Etest method; how it was run: as §1
Pseudomonas aeruginosa [8] = test: Antimicrobial activity against Pseudomonas aeruginosa PA14 PA14_06490 harboring mutation in hypothetical protein by Etest method; how it was run: as §1
Pseudomonas aeruginosa [9] = test: Antimicrobial activity against Pseudomonas aeruginosa PA14 PA2797 harboring mutation in putative anti-anti-sigma factor by Etest method; how it was run: as §1
Pseudomonas aeruginosa [10] = test: Antimicrobial activity against Pseudomonas aeruginosa PA14 PA3141 harboring wbpM mutant gene by Etest method; how it was run: as §1
Pseudomonas aeruginosa [11] = test: Antimicrobial activity against Pseudomonas aeruginosa PA14 PA3520 harboring mutation in putative periplasmic metal-binding protein by Etest method; how it was run: as §2
Pseudomonas aeruginosa [12] = test: Antimicrobial activity against Pseudomonas aeruginosa PA14 PA3620 harboring mutS mutant gene by Etest method; how it was run: as §2
Pseudomonas aeruginosa [13] = test: Antimicrobial activity against Pseudomonas aeruginosa PA14 PA3667 harboring mutation in putative cysteine sulfinate desulfinase by Etest method; how it was run: as §2
Pseudomonas aeruginosa [14] = test: Antimicrobial activity against Pseudomonas aeruginosa PA14 PA3704 harboring wspE mutant gene by Etest method; how it was run: as §2
Pseudomonas aeruginosa [15] = test: Antimicrobial activity against Pseudomonas aeruginosa PA14 PA4527 harboring pilC mutant gene by Etest method; how it was run: as §2
Pseudomonas aeruginosa [16] = test: Antimicrobial activity against Pseudomonas aeruginosa PA14 PA4748 harboring tpiA mutant gene by Etest method; how it was run: as §2
Pseudomonas aeruginosa [17] = test: Antimicrobial activity against Pseudomonas aeruginosa PA14 PA4946 harboring mutL mutant gene by Etest method; how it was run: as §2
Pseudomonas aeruginosa [18] = test: Antimicrobial activity against Pseudomonas aeruginosa PA14 PA5000 harboring wapR mutant gene by Etest method; how it was run: as §2
Pseudomonas aeruginosa [19] = test: Antimicrobial activity against Pseudomonas aeruginosa PA14 PA5001 harboring mutation in conserved hypothetical protein by Etest method; how it was run: as §2
Pseudomonas aeruginosa [20] = test: Antimicrobial activity against Pseudomonas aeruginosa PA14 PA5002 harboring mutation in hypothetical protein by Etest method; how it was run: as §2
Pseudomonas aeruginosa [21] = test: Antimicrobial activity against Pseudomonas aeruginosa PA14 PA5005 harboring mutation in putative carbamoyltransferase by Etest method; how it was run: as §2
Pseudomonas aeruginosa [22] = test: Antimicrobial activity against Pseudomonas aeruginosa PA14 PA5038 harboring aroB mutant gene by Etest method; how it was run: as §2
Pseudomonas aeruginosa [23] = test: Antimicrobial activity against Pseudomonas aeruginosa PA14 PA5192 harboring pckA mutant gene by Etest method; how it was run: as §2
Pseudomonas aeruginosa [24] = test: Antimicrobial activity against Pseudomonas aeruginosa PA14 PA5443 harboring uvrD mutant gene by Etest method; how it was run: as §2
Pseudomonas aeruginosa [25] = test: Antimicrobial activity against Pseudomonas aeruginosa PA14 PA0011 harboring mutation in putative 2-OH-lauroyltransferase by Etest method; how it was run: as §1
Pseudomonas aeruginosa [26] = test: Antimicrobial activity against Pseudomonas aeruginosa PA14 PA0401 harboring mutation in Noncatalytic dihydroorotase-like protein by Etest method; how it was run: as §1
Pseudomonas aeruginosa [27] = test: Antimicrobial activity against Pseudomonas aeruginosa PA14 PA0427 harboring oprM mutant gene by Etest method; how it was run: as §1
Pseudomonas aeruginosa [28] = test: Antimicrobial activity against Pseudomonas aeruginosa PA14 PA0764 harboring mucB mutant gene by Etest method; how it was run: as §1
Pseudomonas aeruginosa [29] = test: Antimicrobial activity against Pseudomonas aeruginosa PA14 PA0766 harboring mucD mutant gene by Etest method; how it was run: as §1
Pseudomonas aeruginosa [30] = test: Antimicrobial activity against Pseudomonas aeruginosa PA14 PA1011 harboring mutation in putative lipoprotein by Etest method; how it was run: as §1
Pseudomonas aeruginosa [31] = test: Antimicrobial activity against Pseudomonas aeruginosa PA14 PA1195 harboring mutation in putative dimethylarginine dimethylaminohydrolase by Etest method; how it was run: as §1
Pseudomonas aeruginosa [32] = test: Antimicrobial activity against Pseudomonas aeruginosa PA14 PA14_07490/07510 harboring mutation in intergenic region by Etest method; how it was run: as §1
Pseudomonas aeruginosa [33] = test: Antimicrobial activity against Pseudomonas aeruginosa PA14 PA1483 harboring cycH mutant gene by Etest method; how it was run: as §1
Pseudomonas aeruginosa [34] = test: Antimicrobial activity against Pseudomonas aeruginosa PA14 PA2128 harboring cupA1 mutant gene by Etest method; how it was run: as §1
Pseudomonas aeruginosa [35] = test: Antimicrobial activity against Pseudomonas aeruginosa PA14 PA2963 harboring mutation in putative aminodeoxychorismate lyase by Etest method; how it was run: as §1
Pseudomonas aeruginosa [36] = test: Antimicrobial activity against Pseudomonas aeruginosa PA14 PA2970 harboring rpmF mutant gene by Etest method; how it was run: as §1
Pseudomonas aeruginosa [37] = test: Antimicrobial activity against Pseudomonas aeruginosa PA14 PA3050 harboring pyrD mutant gene by Etest method; how it was run: as §1
Pseudomonas aeruginosa [38] = test: Antimicrobial activity against Pseudomonas aeruginosa PA14 PA3433 harboring mutation in putative transcriptional regulator, LysR family by Etest method; how it was run: as §2
Pseudomonas aeruginosa [39] = test: Antimicrobial activity against Pseudomonas aeruginosa PA14 PA3649 harboring mutation in putative membrane-associated zinc metalloprotease by Etest method; how it was run: as §2
Pseudomonas aeruginosa [40] = test: Antimicrobial activity against Pseudomonas aeruginosa PA14 PA3800 harboring mutation in conserved hypothetical protein by Etest method; how it was run: as §2
Pseudomonas aeruginosa [41] = test: Antimicrobial activity against Pseudomonas aeruginosa PA14 PA3818 harboring suhB mutant gene by Etest method; how it was run: as §2
Pseudomonas aeruginosa [42] = test: Antimicrobial activity against Pseudomonas aeruginosa PA14 PA3978 harboring mutation in hypothetical protein by Etest method; how it was run: as §2
Pseudomonas aeruginosa [43] = test: Antimicrobial activity against Pseudomonas aeruginosa PA14 PA4007 harboring proA mutant gene by Etest method; how it was run: as §2
Pseudomonas aeruginosa [44] = test: Antimicrobial activity against Pseudomonas aeruginosa PA14 PA4088 harboring mutation in putative aminotransferase by Etest method; how it was run: as §2
Pseudomonas aeruginosa [45] = test: Antimicrobial activity against Pseudomonas aeruginosa PA14 PA4753 harboring mutation in putative RNA-binding protein by Etest method; how it was run: as §2
Pseudomonas aeruginosa [46] = test: Antimicrobial activity against Pseudomonas aeruginosa PA14 PA5288 harboring glnK mutant gene by Etest method; how it was run: as §2
Pseudomonas aeruginosa [47] = test: Antimicrobial activity against Pseudomonas aeruginosa PA14 PA5366 harboring pstB mutant gene by Etest method; how it was run: as §2
Pseudomonas aeruginosa [48] = test: Antimicrobial activity against Pseudomonas aeruginosa PA14 PA14_23430 harboring mutation in putative heparinase by Etest method; how it was run: as §1

Measured: MIC

C[C@@H](O)[C@H]1C(=O)N2C(C(=O)O)=C(SCCNC=N)C[C@H]12 [IMIPENEM ANHYDROUS]
0.5 µg/mL: Pseudomonas aeruginosa [1] | Pseudomonas aeruginosa [2] | Pseudomonas aeruginosa [5] | Pseudomonas aeruginosa [6] | Pseudomonas aeruginosa [9] | Pseudomonas aeruginosa [10] | Pseudomonas aeruginosa [11] | Pseudomonas aeruginosa [14] | Pseudomonas aeruginosa [18] | Pseudomonas aeruginosa [24] | Pseudomonas aeruginosa [30] | Pseudomonas aeruginosa [32] | Pseudomonas aeruginosa [33] | Pseudomonas aeruginosa [36] | Pseudomonas aeruginosa [45]
0.75 µg/mL: Pseudomonas aeruginosa [13]
0.25 µg/mL: Pseudomonas aeruginosa [21] | Pseudomonas aeruginosa [28] | Pseudomonas aeruginosa [29] | Pseudomonas aeruginosa [35] | Pseudomonas aeruginosa [37] | Pseudomonas aeruginosa [39] | Pseudomonas aeruginosa [46] | Pseudomonas aeruginosa [47]
1 µg/mL: Pseudomonas aeruginosa [3]
1.5 µg/mL: Pseudomonas aeruginosa [4]
0.094 µg/mL: Pseudomonas aeruginosa [42]
0.19 µg/mL: Pseudomonas aeruginosa [38] | Pseudomonas aeruginosa [43]
0.38 µg/mL: all other assays above
